Xi reactivation – reactivates the inactive X chromosome in mouse fibroblasts | XiGFP mouse fibroblasts, % GFP-positive cells imaging, 3 d; cells co-treated with 5-aza-dC sensitizer; scaled so ellipticine positive control = 100% | activation, % at 7.58 µM | 360,000 tested, 0.055% active | AID 743238;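 active = mean normalized replicate activation at least 10% and every replicate at or above 10%; inconclusive = only one of the two criteria met; inactive = mean below 10% and not all replicates reach 10%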;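 also: 0% = median of on-plate neutral control wells and 100% = ellipticine 6 µM median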
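System: SV40-immortalized XiGFP fibroblast cells, line 68-5-11 / Incubation: 3-day compound exposure, then 15 min fixation at room temperature / Compound: single concentration per compound, delivered by pin transfer / Buffer or medium: DMEM plus 5-aza-dC sensitizer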
esBAF inh – inhibitors of esBAF chromatin remodeling in mouse ES cells | 350,000 tested, 2% active | reporter increase, % at 12.5 µM | Bmi1-luciferase knock-in reporter, 24 h; 100% = twice the neutral-well signal | AID 602393; in the data active = activation above about 40%; inconclusive = no clear call, values can overlap the other calls;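 also: 0% = median of the plate's neutral control wells and 100% = double that signal; a rise in the Bmi1 reporter signal indicates esBAF inhibition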
MITF act – increases MITF-driven TRPM1 promoter luciferase signal; SK-MEL-5 TRPM1-promoter luciferase, 24 h; % of positive control, neutral wells = 0; activation, % at 12.5 µM; 300,000 tested, 0.75% active; AID 588334;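 active = mean activation of at least 80% with every replicate also reaching 80%; inconclusive = mean reaches 80% but some replicate falls short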;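 also: 0% = neutral control wells and 100% = parthenolide positive control wells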
Vif imaging – inhibitors of HIV Vif. HEK293T cells, Vif self-association by quenched fluorescence, imaging, 24 h. inhibition, % at 7.49 µM. 340,000 tested, 0.35% active; in the data active = inhibition above about 50%, passing the limit was not always enough; inconclusive = no clear call, values can overlap the other calls; inactive = below about 31%
Wnt act – activators of Wnt/beta-catenin signaling; Wnt/beta-catenin reporter cell assay, activator, plate reader; activation, % at 9.35 µM; 300,000 tested, 1.2% active; AID 743398; in the data active = activation above about 30%, passing the limit was not always enough; inconclusive = no clear call, values can overlap the other calls;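 also: 0% = neutral control wells and 100% = positive control wells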
Starred values were filed as active, the others as inactive. Most compounds without a hit are left out; they make up all but 2.6% or so of the library.

Screening COc1cc(/C=N/NC(=O)c2cccs2)ccc1O returned Xi reactivation -0.1, esBAF inh 8.7, MITF act 4.5, Vif imaging -9.9 and Wnt act 3.5.
Screening COc1ccc(CCNC(=O)COC(=O)/C=C/c2ccc3c(c2)OCO3)cc1 returned Xi reactivation 0.4, esBAF inh 47.0*, MITF act 13.9, Vif imaging inconclusive and Wnt act -2.9.
O=C(COc1ccccc1)n1nc(-c2ccc(Cl)cc2)nc1NCc1ccco1 was read as esBAF inh 65.7* and Vif imaging -5.1.
Screening O=C(c1cc2cc(Cl)ccc2o1)N1CCCCCC1 returned Xi reactivation 0.0, esBAF inh 65.0*, MITF act 129.8*, Vif imaging -8.9 and Wnt act -1.1.
CC[n+]1c(/C=C/c2ccc(OC(C)=O)c(OC)c2)ccc2ccccc21 was read as Xi reactivation 0.0, esBAF inh 83.4*, MITF act 96.9*, Vif imaging -0.3 and Wnt act 17.4.
For Cc1cccc(-n2ncc3c(NCCCn4ccnc4)ncnc32)c1 the results were Xi reactivation 0.5, esBAF inh 49.0*, Vif imaging -2.7 and Wnt act -2.5.
For C(=N\Nc1nc2ccccc2[nH]1)/c1c[nH]c2ccccc12 the results were MITF act 122.5* and Vif imaging -27.9.
`COc1ccc(/C=C/C(=O)c2ccc(OC)cc2OC)cc1` gave esBAF inh -5.1, MITF act 23.9, Vif imaging -17.3 and Wnt act 0.1.
C[C@@H]1CN([C@H](C)CO)C(=O)c2cc(NC(=O)CCCN(C)C)ccc2O[C@@H](C)CCCCO[C@@H]1CN(C)S(=O)(=O)c1cn(C)cn1 was read as Xi reactivation 0.0 and esBAF inh -2.3.
OCCCN=c1cc(-c2ccccc2)oc2ccc(Cl)cc12 was read as esBAF inh 72.3*, MITF act 6.2 and Vif imaging 13.5.
`CCCOc1ccc(-c2nnn(CC(=O)N3CCC(C)CC3)n2)cc1` gave esBAF inh 14.7, MITF act 3.4 and Vif imaging -6.6.
`N#Cc1ccc(CSc2nnc(-c3cccs3)n2-c2ccccc2)cc1` gave esBAF inh 3.3, Vif imaging 55.1* and Wnt act -3.0.
`CN(C(=O)CSc1nnc(-c2ccco2)o1)C1CCCCC1` gave esBAF inh 40.8*, MITF act 47.5 and Vif imaging -5.1.
For N#CCNC(=O)c1cccn1-c1ncc(C(F)(F)F)cc1Cl the results were Xi reactivation 0.0, esBAF inh -0.7, MITF act -2.8, Vif imaging 11.7 and Wnt act 38.2*.
Screening COC(=O)c1ccc(/C=N/Nc2nc(C)c(C)s2)cc1 returned Xi reactivation 0.0, Vif imaging 0.6 and Wnt act 33.6*.
CNC[C@H]1Oc2ccc(NC(=O)NC(C)C)cc2CC(=O)N(C)C[C@H]1C was read as Xi reactivation -0.1.
Screening N/C(CS(=O)(=O)c1ccccn1)=N\OC(=O)c1ccccc1Cl returned Xi reactivation 0.0, Vif imaging -4.1 and Wnt act 54.0*.
CC(C)NC(=O)Nc1ccc2c(c1)C(=O)N([C@H](C)CO)C[C@@H](C)[C@@H](CN(C)C(=O)NC(C)C)O2 was read as Xi reactivation -0.3 and esBAF inh -1.3.
c1ccc(-c2cc(-c3ccccc3)ncn2)cc1 was read as Xi reactivation 0.0, Vif imaging 1.0 and Wnt act 13.7.
For COc1ccc(NC(=O)N(C)C[C@H]2OCCCC[C@H](C)Oc3ccc(NC(=O)NC(C)C)cc3C(=O)N([C@@H](C)CO)C[C@@H]2C)cc1 the results were Xi reactivation 0.0 and esBAF inh 1.7.
Cc1ccc2c(c1)sc1nc(=O)n(-c3ccc(Cl)c(Cl)c3)c(=O)n12 was read as esBAF inh 3.4, MITF act 12.2, Vif imaging -3.3 and Wnt act -1.7.
`CC(C)Oc1ccc(C(=O)NC2=NCCS2)cc1` gave Xi reactivation -0.1, MITF act 25.9, Vif imaging -5.8 and Wnt act -1.2.
